Screens from PubChem.
HTRA1 inhibitor = blocks human HTRA1 serine peptidase. Q92743. recombinant HTRA1, FP-rhodamine activity-based probe, fluorescence polarization. inhibition, % at 5.96 µM. hit rate 0.5% among 340,000. AID 504803; in the data active = inhibition above about 36%;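 also: 0% = enzyme with DMSO and 100% = wells lacking enzyme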
DDE Tn7 FP inh = disrupts Tn7 cyclic peptide binding to fibrin D-Dimer-E complex; AID 720508; FP displacement of FITC-Tn7 peptide from fibrin DD(E); 0% = median of compound wells per plate; hit rate 0.13% among 370,000; P02675; inhibition, % at 8.3 µM;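 active = inhibition above the mean of compounds falling within the control limits plus 3 SD of them, cut at about 14% in these data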;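 also: 0% = plate median of compound wells and 100% = 10 µM Aha-Tn7 peptide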
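Assay system: human fibrin DD(E). Input: DD(E) 2 µM final. Medium: Tris buffer with calcium and detergent, pH 7.8. Compound dosing: single point at 8.3 µM. Timing: 10 min plus 3 h, room temperature. Technique: fluorescence polarization of the labelled Tn7 tracer. Read-out: percent inhibition. Replicates: singlicate testing.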
mABHD4 FP = ABHD4 (mouse) inhibition, primary FP screen | Q8VD66 | purified mABHD4, FP-Rh probe fluorescence polarization | inhibition, % at 8.92 µM | hit rate 0.54% among 370,000 | AID 720543;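 active = inhibition exceeding the mean over every tested compound plus 3 SD, cut at about 30% in these data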;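 also: 0% = plate median of compound wells and 100% = S159A mutant with DMSO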
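system = mouse ABHD4 enzyme, wild type | medium = HEPES pH 7.0, NaCl, Pluronic buffer | also added = FP-Rh probe | incubation = Enzyme–compound pre-incubation 45 min, then probe 60 min, both 25 °C | technique = fluorescence polarization, excitation 525 nm, emission 598 nm, BODIPY TMR filters | controls = S159A mutant high control, sample median low control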
DDE Tn6 FP inh = disrupts Tn6 cyclic peptide binding to fibrin D-Dimer-E complex; P02675; Fibrin DD(E) TRITC-Tn6 fluorescence polarization displacement; inhibition, % at 8.3 µM; hit rate 0.21% among 370,000; AID 720509;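 active = inhibition above a per-campaign cutoff: mean of compounds within control limits plus 3 SD, cut at about 15% in these data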;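 also: 0% = median of all compound wells on the plate and 100% = blocking peptide control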
SIAE inh = inhibitors of human sialic acid acetylesterase SIAE; Q9HAT2; SIAE FP-Rh probe binding, fluorescence polarization; inhibition, % at 9.66 µM; hit rate 0.69% among 370,000; AID 1053197;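 active = inhibition above a cutoff: mean of compounds within the control limits plus 3 SD of those, cut at about 17% in these data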;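 also: 0% = plate median of compound wells and 100% = probe without SIAE protein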
Target sequence (Q9HAT2 whole entry, looked up): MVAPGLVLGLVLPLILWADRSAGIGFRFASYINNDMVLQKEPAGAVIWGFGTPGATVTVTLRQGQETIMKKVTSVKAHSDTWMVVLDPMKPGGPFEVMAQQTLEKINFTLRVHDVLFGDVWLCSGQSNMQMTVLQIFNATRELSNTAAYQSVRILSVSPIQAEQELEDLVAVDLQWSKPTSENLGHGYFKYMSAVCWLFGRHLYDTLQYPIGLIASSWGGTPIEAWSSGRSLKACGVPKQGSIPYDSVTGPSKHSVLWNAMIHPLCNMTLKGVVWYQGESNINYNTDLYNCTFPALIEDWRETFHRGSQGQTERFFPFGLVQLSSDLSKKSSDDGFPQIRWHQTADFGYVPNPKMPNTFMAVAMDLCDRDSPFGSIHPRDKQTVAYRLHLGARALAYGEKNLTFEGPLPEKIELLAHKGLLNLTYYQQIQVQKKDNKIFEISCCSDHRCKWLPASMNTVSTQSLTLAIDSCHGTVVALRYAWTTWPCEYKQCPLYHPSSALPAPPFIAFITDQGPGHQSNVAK
TCR CD3 inh = blocks the human TCR-CD3 interaction; TAMRA-labeled TCR probe fluorescence, biochemical; inhibition, % at 9.4 µM; hit rate 0.37% among 360,000;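 also: recombinant mutant TCR 2C K166C tagged with TAMRA read by polarization; 0% = receptor in buffer alone and 100% = receptor with positive control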
BSA probe FL = counter-screen for TCR-CD3 interaction inhibitors: BSA probe | shares compounds with TCR CD3 inh | TAMRA-labeled BSA probe fluorescence counterscreen | inhibition, % at 9.4 µM | hit rate 10% among 1,200; in the data active = inhibition above about 23%;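 also: 0% = buffer low control and 100% = reference high control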
TCR-CD3 inh conf = confirmation of human TCR-CD3 interaction inhibitors. shares compounds with TCR CD3 inh. TAMRA-labeled TCR probe fluorescence binding assay. inhibition, % at 9.4 µM. hit rate 48% among 1,200. AID 652036
Numbers without * were called inactive; · = no result shown. Most compounds without a hit are left out; they make up all but 1.8% or so of the library. Rule as the data show it, unless noted: active = inhibition above about 19%; inactive = the rest.

SMILES | HTRA1 inhibitor | DDE Tn7 FP inh | mABHD4 FP | DDE Tn6 FP inh | SIAE inh | TCR CD3 inh | BSA probe FL | TCR-CD3 inh conf
Nc1ccc([N+](=O)[O-])cc1C(=O)NNC(=O)c1ccco1 | -5 | -1 | -3 | -5 | 6 | 27* | -11 | 32*
COc1ccc2c(c1)CC(C(=O)Nc1ccc(Cl)cc1)/C(=N/O)O2 (stereo not drawn) | -14 | 7 | -7 | -7 | -5 | -5 | · | ·
Cc1ccc(Cc2c(-c3cccc(Br)c3)nc3ccc(Cl)cn23)cc1 | · | -7 | 3 | -6 | -2 | -14 | · | ·
O=C(O)c1ccccc1N/N=C/C1=C(N2CCOCC2)C(=C\c2ccccc2)/CC1 | 12 | -8 | 29 | 11 | 8 | 20* | -10 | -2
Nc1nonc1C(=O)N/N=C/c1cc(Br)ccc1O | · | -3 | 15 | 1 | -2 | 23* | -8 | 20*
CCc1n[nH]c(=S)n1/N=C/c1cc(OC)cc([N+](=O)[O-])c1O | 18 | 1 | 21 | -4 | 8 | 44* | -14 | 44*
COc1cc(OC)c(N(C)S(=O)(=O)c2cccc(C(=O)Nc3nnc(C4CC4)s3)c2)cc1Cl | -8 | 3 | -11 | -7 | -17 | 21* | 7 | 4
CC1=C(C(=O)Nc2ccccc2)C(c2ccco2)NC(=O)N1 (stereo not drawn) | 8 | 10 | 0 | 6 | -4 | 4 | · | ·
CCN(C(=O)CN1C(=O)NC(c2ccccc2)(c2ccc(C)c(C)c2)C1=O)C1CCS(=O)(=O)C1 (stereo not drawn) | 2 | -2 | 3 | 2 | -3 | -8 | · | ·
Cc1cnc(C=NNC(N)=S)c2cccc(N)c12 | 28 | -7 | 23 | -11 | 10 | 29* | -4 | 16
Cc1cccc(C(=O)NNC(=O)c2ccco2)c1O | -2 | -1 | 0 | 4 | 13 | 19* | -5 | 12
O=C(CC1CCCC1)NNC(=O)c1ccccc1O | 9 | 4 | 5 | 4 | -1 | 29* | -15 | 23*
O=C(NNC(=O)c1cc(-c2ccncc2)nc2ccccc12)c1ccccc1O | 20 | 5 | 8 | 7 | -1 | 28* | -10 | 21*
CN(CC(=O)Nc1ccc(F)cc1)C(=O)COC(=O)c1ccc(=O)n(Cc2ccccc2)n1 | -1 | 56* | 27 | 15 | 3 | 87* | 2 | 3
NS(=O)(=O)c1ccc(NC(=O)c2cccc(N3C(=O)c4ccccc4C3=O)c2)cc1 | -6 | 7 | -13 | 5 | -23 | 25* | -1 | 30*
CC1(C)CC2CC(C)(CN2S(=O)(=O)c2ccc(C(=O)Nc3cccc(S(=O)(=O)N4CCOCC4)c3)cc2)C1 (stereo not drawn) | -66 | -3 | -84 | -4 | -92 | 35* | 5 | 29*
CCN(CC)C(=O)c1ccc(NS(=O)(=O)c2ccc3[nH]c(=O)[nH]c3c2)cc1 | 2 | 0 | -4 | 7 | -6 | 1 | · | ·
Oc1cc2c(cc1CN1CCN(c3ncccn3)CC1)OCO2 | -2 | 6 | 4 | 3 | 6 | -2 | · | ·
Cc1cc(C)nc(Nc2nc3ccccc3o2)n1 | 3 | 3 | 1 | 6 | 0 | 6 | · | ·
O=C(N/N=C/c1cccnc1)c1ccc(O)cc1 | 1 | -9 | -1 | 9 | 5 | 8 | · | ·
O=C(O)c1ccc(N2C(=O)/C(=C/C=C/c3ccccc3)SC2=S)cc1 | -8 | 7 | -4 | -5 | 4 | 4 | · | ·
CN(N=Cc1ccccc1O)c1ccc2ccccc2n1 | 6 | 0 | 7 | 7 | 6 | 20* | 4 | -1
COc1ccc(CNC(=O)CCCC(=O)n2nc(C)c3ccccc32)cc1 | -5 | 0 | -2 | -11 | 2 | 2 | · | ·
O=C(c1ccc(F)cc1Cl)N(Cc1ccccn1)CC1CCCO1 (stereo not drawn) | · | -2 | -1 | -8 | -7 | · | · | ·
CSc1ccc(NC(=O)N2CCC(C(=O)c3ccc(F)cc3)CC2)cc1 | -9 | -7 | -3 | -7 | 6 | 8 | · | ·
SMILES | HTRA1 inhibitor | DDE Tn7 FP inh | mABHD4 FP | DDE Tn6 FP inh | SIAE inh | TCR CD3 inh | BSA probe FL | TCR-CD3 inh conf
C=CCn1c(SCC#N)nnc1-c1ccc2ncccc2c1 | 2 | 7 | -1 | 6 | 10 | 4 | · | ·
Cc1cccn2c(=O)c3cc(C(N)=S)c(=N)n(CCCN4CCOCC4)c3nc12 | 14 | 3 | 0 | 10 | 2 | 22* | -6 | 9
COc1ccc(-c2nn(-c3ccccc3)cc2/C=N/NC(=O)c2cccc(S(=O)(=O)Nc3ccccc3OC)c2)cc1 | -26 | -4 | -3 | 3 | -99 | 41* | 32* | 46*
O=C1NC[C@@H](CCCCN2C[C@H](Cc3ccc(O)cc3)N(CCc3ccc(O)cc3)C(=O)C2=O)N(Cc2ccccc2)C1=O | · | -2 | 10 | -6 | 5 | -6 | · | ·
CC(=O)N(C)C1(c2nnnn2CCOC(=O)Nc2ccc(Cl)cc2)CCCCC1 | 4 | -6 | 4 | 0 | -2 | 30* | 1 | 2
Oc1ccc(N=Nc2ccc(Br)cc2)c(O)c1 | 11 | 2 | -1 | 1 | -3 | 4 | · | ·
COc1ccccc1NC(=O)c1ccc[n+]([O-])c1 | 7 | 5 | 1 | -3 | 10 | -4 | · | ·
Cc1nn(CC(=O)NC2CCS(=O)(=O)C2)c(C)c1[N+](=O)[O-] (stereo not drawn) | 4 | -10 | 6 | -6 | 6 | 27* | 3 | -1
Cc1cccc(/C=N/NC(=O)c2ccc3c(c2)OCCO3)c1O | 11 | 0 | -14 | -14 | 1 | 19* | -12 | 15
COc1cc(Br)cc2cc(C(=O)N3CCN(C(=O)c4ccco4)CC3)c(=O)oc12 | 6 | 5 | 1 | -5 | 7 | 20* | 3 | 19*
O=c1[nH]c(=O)c2[nH]c(=S)[nH]c2[nH]1 | 11 | -4 | 15 | -7 | 5 | 7 | · | ·
CC12CCC(C(=O)N(CSC(=S)N/N=C\c3ccccc3O)C1=O)C2(C)C (stereo not drawn) | 26 | -3 | 20 | -2 | 3 | 32* | -10 | 20*
Cc1ccccc1CC(=O)N1CCC(n2nnc3ncccc32)CC1 | · | -3 | 0 | -1 | 1 | · | · | ·
Cc1ccc(C(=O)CCC(=O)NNC(=O)c2ccccc2O)cc1 | 18 | 0 | 3 | -1 | 6 | 21* | -14 | 23*
COc1ccccc1C(=O)NC1CCCCN(C)C1=O (stereo not drawn) | · | 0 | 2 | 7 | -17 | 0 | · | ·
